Data set [1] relates to Isocitrate dehydrogenase [NADP] cytoplasmic (Homo sapiens), O75874 [R132H]. Description: Inhibition of IDH1 R132H mutant (unknown origin) expressed in HEK293T cells assessed as reduction in D-2-HG levels at 10 uM after 72 hrs relative to control; values are per cent of control.
Data set [2] relates to Isocitrate dehydrogenase [NADP] cytoplasmic (Homo sapiens), O75874 [R132C]. As to the kind of experiment: Inhibition of IDH1 R132C mutant (unknown origin) expressed in HEK293T cells assessed as reduction in D-2-HG levels at 50 uM after 72 hrs relative to control; values are per cent of control.
The subject of data set [3] is Isocitrate dehydrogenase [NADP] cytoplasmic (Homo sapiens), O75874 [R132H]. As to the kind of experiment: Inhibition of IDH1 R132H mutant (unknown origin) expressed in HEK293T cells assessed as reduction in D-2-HG levels at 50 uM after 72 hrs relative to control; values are per cent of control.
Data set [4] concerns HEK-293T. As to the kind of experiment: Cytotoxicity against HEK293T cells harboring WT-IDH1 at 10 uM after 72 hrs by CellTiter-Glo assay. The class given is cell-based. Particulars: human. Put shortly:
(§1)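 HEK-293T cells stably carrying IDH1 wild-type (pMXs-IDH1wt-IRES-BsdR, blasticidin-selected), 10 000 cells per well in DMEM with 10% FCS, 37 °C, 5% CO2. Compound added at the stated concentration for 72 h. Viability read by CellTiter-Glo luminescence.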
In general terms: ATP-based viability assays read luminescence as a measure of living cells.

Data set [5] relates to Isocitrate dehydrogenase [NADP] cytoplasmic (Homo sapiens), O75874 [R132C]. Description: Inhibition of IDH1 R132C mutant (unknown origin) expressed in HEK293T cells assessed as reduction in D-2-HG levels at 10 uM after 72 hrs relative to control; values are per cent of control.
Data set [6] has as its system HEK-293T. As to the kind of experiment: Cytotoxicity against HEK293T cells harboring WT-IDH1 at 50 uM after 72 hrs by CellTiter-Glo assay. The class given is cell-based. The note with it: human. Put shortly: as §1
The nature of data set [7]: Cytotoxicity against HEK293T cells harboring WT-IDH1 assessed as cell survival at 10 uM after 72 hrs by CellTiter-Glo assay relative to control. The format is cell-based, HEK-293T. The note with it: human, read-out: Survival. In outline:
(§2)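 HEK293 cells stably expressing wild-type IDH1 (cDNA in pMXs-GW-IRES-BsdR, transfected with FuGene HD, selected with blasticidin S), grown in DMEM with 10% fetal calf serum and 1% penicillin/streptomycin at 37 °C, 5% CO2. Seeded at 10 000 cells/well in 96-well plates, treated with compound for 72 h; viability read by CellTiter-Glo luminescence.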

Data set [8] is described as follows: Cytotoxicity against HEK293T cells harboring WT-IDH1 assessed as cell survival at 50 uM after 72 hrs by CellTiter-Glo assay relative to control. The format is cell-based, HEK-293T. Particulars: human, read-out: Survival. In outline:
as §2

Data set [9] in a line: Permeability of compound at 25 ug/ml after 18 hrs by PAMPA-BBB assay. The note with it: read-out: Peff. The format is ADME. Put shortly: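 PAMPA-BBB with porcine polar brain lipid (20 mg/mL, 4 µL per filter). DMSO stock 5 mg/ml diluted in PBS to 25 ug/ml final, 300 uL in donor, 150 µL PBS in acceptor. Sandwich left 18 h at room temperature. Acceptor and reference concentrations read by UV plate reader, Pe calculated by formula. Mean ± SD of three independent experiments.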
On the technique in general: In PAMPA a lipid-coated filter parts donor from acceptor wells.

Consider 15 molecules from ChEMBL document CHEMBL4177644, “Design, synthesis and biological activity of 3-pyrazine-2-yl-oxazolidin-2-ones as novel, potent and selective inhibitors of mutant isocitrate dehydrogenase 1” (Bioorg Med Chem, 2017).

Structures are written as SMILES.

Chain of Isocitrate dehydrogenase [NADP] cytoplasmic (Homo sapiens), O75874 [R132C] (O75874 whole entry R132C): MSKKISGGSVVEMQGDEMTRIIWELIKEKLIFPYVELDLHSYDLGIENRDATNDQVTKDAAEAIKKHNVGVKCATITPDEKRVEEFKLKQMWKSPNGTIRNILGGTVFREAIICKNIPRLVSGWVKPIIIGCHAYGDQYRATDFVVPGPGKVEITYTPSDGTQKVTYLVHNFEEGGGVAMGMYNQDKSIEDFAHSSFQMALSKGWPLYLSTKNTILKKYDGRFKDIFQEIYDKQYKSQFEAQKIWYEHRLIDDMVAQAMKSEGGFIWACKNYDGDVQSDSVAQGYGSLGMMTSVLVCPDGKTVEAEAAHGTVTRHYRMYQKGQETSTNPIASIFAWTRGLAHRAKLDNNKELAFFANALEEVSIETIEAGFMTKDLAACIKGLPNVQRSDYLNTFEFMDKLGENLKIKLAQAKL
Chain of Isocitrate dehydrogenase [NADP] cytoplasmic (Homo sapiens), O75874 [R132H] (O75874 whole entry R132H): as the sequence (O75874 whole entry R132C) above, with C132H counted along it

Turning to `CC(C)[C@H]1COC(=O)N1c1cncc(N[C@@H](C)c2ccc(-c3ccccc3)cc2)n1`, the residual activity (usually the signal under treatment as a percentage of the control signal) in data set [1] worked out at 50%; in data set [2], 108%; in [3] it was 38.8%; in data set [5], 50.4%. The Activity entry in data set [4] is “Non-Toxic”.
For `CC(C)[C@H]1COC(=O)N1c1cncc(N[C@@H](C)c2ccc(-c3ccc4ccccc4c3)cc2)n1` the same measures were 85.4%, 73.9%, 39.5%, 71.3% and “Non-Toxic”.
For the molecule `CC(C)[C@H]1COC(=O)N1c1cncc(N[C@@H](C)c2ccc(-c3ccc(F)cc3)cc2)n1`, the results for the Activity entry in data set [6] and in data set [4] were “Toxic” and “Non-Toxic”, respectively. Further, the residual activity in [1] turned out to be 34.3%; in data set [2] it was 51.3%; in [3], 33%; in data set [5] it was 39%.
For the molecule `Cc1ccccc1-c1ccc([C@H](C)Nc2cncc(N3C(=O)OC[C@@H]3C(C)C)n2)cc1`, the residual activity amounted to 39.2% in data set [1], 29.1% in data set [2], 28.3% in data set [3] and 44.6% in data set [5]. Further, the Activity result in data set [4] is “Non-Toxic”.
Take `Cc1noc(C)c1-c1ccc([C@H](C)Nc2cncc(N3C(=O)OC[C@@H]3C(C)C)n2)cc1`: the Activity entry is on record as “Toxic” in data set [6] and “Non-Toxic” in data set [4]. For the same molecule, the residual activity in data set [1] stood at 47.9%; in data set [2], 30.2%; in data set [3] it was 21.5%; in data set [5] it was 54.1%.
As to `CC(C)[C@H]1COC(=O)N1c1ccnc(N[C@@H](C)c2ccc(-c3ccccn3)cc2)n1`, the residual activity in [1] was 33.9%; in data set [2], 29.7%; in data set [3] it was 24.7%. Besides, in [4], the Activity result is “Non-Toxic”.
Consider `COc1ccccc1-c1ccc([C@H](C)Nc2cncc(N3C(=O)OC[C@@H]3C(C)C)n2)cc1`, for which the viability at 72 h, 10 µM in data set [7] was determined as 89.8%. Also, the residual activity in data set [1] was determined as 31.9%; in [2] it was 28.2%; in data set [3], 24.6%; in [5], 40.6%. Besides, the viability at 72 h, 50 µM in data set [8] came to 74.5%. For the same molecule, in data set [4], the Activity result is on record as “Non-Toxic”. In addition, the Papp at 18 h, 25 ug/ml in data set [9] worked out at 6.65 ×10⁻⁶ cm/s.
As to `COc1ccc(-c2ccc([C@H](C)Nc3cncc(N4C(=O)OC[C@@H]4C(C)C)n3)cc2)cc1`, the residual activity in data set [1] is 47.7%; in data set [2] it was 51.7%; in data set [3], 31.9%; in data set [5], 51.3%. Besides, in [4], the Activity result is reported as “Non-Toxic”.
Take `CC(C)[C@H]1COC(=O)N1c1cncc(N[C@@H](C)c2ccc(-c3ccc(C(F)(F)F)cc3)cc2)n1`: the Activity result was “Toxic” in data set [6] and “Non-Toxic” in data set [4]. Moreover, the residual activity in data set [1] amounted to 28%; in data set [2] it was 27.4%; in data set [3], 30.7%; in data set [5], 39.9%.
As for `Cc1cccc(-c2ccc([C@H](C)Nc3cncc(N4C(=O)OC[C@@H]4C(C)C)n3)cc2)c1`, the residual activity in data set [1] turned out to be 49.7%; in [2], 29.7%; in data set [3] it was 28.5%; in data set [5], 51.1%. In addition, in [4], the Activity result is “Non-Toxic”.
With `CNCCCN1c2ccccc2CCc2ccccc21` [DESIPRAMINE], in [9], the Papp at 18 h, 25 ug/ml stood at 8.82 ×10⁻⁶ cm/s.
With `CC(C)[C@H]1COC(=O)N1c1cncc(N[C@@H](C)c2ccc(-c3ccccc3F)cc2)n1`, the residual activity was 78.4% in [1], 44.1% in [2], 28% in data set [3] and 89.9% in [5]. In addition, the Activity result in data set [4] is “Non-Toxic”.
The matching figures for `CC(C)[C@H]1COC(=O)N1c1cncc(N[C@@H](C)c2ccc(-c3cccc(F)c3)cc2)n1`: 97.2%, 50.6%, 34.7%, 116% and “Non-Toxic”.
For the molecule `COc1cccc(-c2ccc([C@H](C)Nc3cncc(N4C(=O)OC[C@@H]4C(C)C)n3)cc2)c1`, the residual activity in data set [1] came out at 59.8%; in data set [2] it was 41.7%; in data set [3], 33.9%; in data set [5] it was 86%. Further, in data set [4], the Activity entry was “Non-Toxic”.
The matching figures for `Cc1ccc(-c2ccc([C@H](C)Nc3cncc(N4C(=O)OC[C@@H]4C(C)C)n3)cc2)cc1`: 70.5%, 54.8%, 38.7%, 74.9% and “Non-Toxic”.
